pIC50, pKd: −log10 of the molar value. Calls of active or inactive are those of the source. The rule behind the calls is not given here.
Experiments:
[1] = Antiproliferative activity against p21-/- human 80S14 cells; type: functional, cell-based
HCT-116 = experiment: Antiproliferative activity against p21+/+ human HCT116 cells; type: functional, cell-based
LoVo [2] = experiment: Antiproliferative activity against human LoVo cells; type: functional, cell-based
SW-620 = experiment: Antiproliferative activity against human SW620 cells; type: functional, cell-based
DLD-1 = experiment: Antiproliferative activity against human DLD1 cells; type: functional, cell-based
HT-29 = experiment: Antiproliferative activity against human HT-29 cells; type: functional, cell-based
[3] = Plasma concentration in mouse at 50 mg/kg, po after 1 hr; type: ADME, organism-based; set-up: dose 50 mg/kg, route oral
How it was run: (§1)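 Nude mice were dosed orally at 50 mg/kg. Blood was sampled at 1 and 4 h, and plasma levels were reported in […].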

[4] = Plasma concentration in mouse at 50 mg/kg, po after 4 hrs; type: ADME, organism-based; set-up: dose 50 mg/kg, route oral; how it was run: as §1
[5] = Binding affinity to tubulin
How it was run: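 Binding was read by the fluorescence change of compound and tubulin tryptophan residues on binding, using unlabelled tubulin with intrinsic tryptophan fluorescence as reporter. KD was derived from this signal.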

[6] = Induction of oligomerization of tubulin
LoVo [7] = experiment: Anticancer activity against human LoVo cells xenografted mouse at 30 mg/kg, po administered 20 days measured on day 21 relative to control; type: functional
How it was run: (§2)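 Female athymic nu/nu mice were given 1×10^7 LoVo cells SC in the flank. Cells were cultured in RPMI with 10% FBS. At 90–120 mg tumour mass (day zero), mice were randomised 5 per group. Tumour mass was calculated as (length×width²)/2 every 7 days and expressed as relative growth versus day zero, treated versus control. Student t-test was run on log relative growth, with significance at p≤0.05.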

LoVo [8] = experiment: Anticancer activity against human LoVo cells xenografted mouse at 50 mg/kg, po administered 20 days measured on day 21 relative to control; type: functional; how it was run: as §2

With `COc1ccc(-c2ccnc3c(C(=O)c4cccs4)cnn23)cc1NC(=O)CC(C)C` as the molecule, how does the pIC50 [1] read?
Its pIC50 is 5.19.

What about the pIC50 (HCT-116) of the same molecule?
Its pIC50 is 4.72.

With `CC(C)NC(=O)Nc1cc(-c2ccnc3c(C(=O)c4cccs4)cnn23)ccc1F` as the molecule, how does the pIC50 [1] read?
Its pIC50 is 7.39.

What about the pIC50 (HCT-116) of the same molecule?
Its pIC50 is 5.28.

And the pIC50 (LoVo [2])?
The pIC50 was 7.96.

What about the pIC50 (SW-620) of the same molecule?
The pIC50 was 7.92.

And the pIC50 (DLD-1)?
Its pIC50 is 7.72.

What about the pIC50 (HT-29) of the same molecule?
The pIC50 was 7.77.

And the concentration at 1 h [3]?
The concentration at 1 h was 14 ng/mL.

And the concentration at 4 h [4]?
Its concentration at 4 h is 8 ng/mL.

With `O=C(NC1CCCC1)c1cccc(-c2ccnc3c(C(=O)c4cccs4)cnn23)c1` as the molecule, how does the pIC50 [1] read?
Its pIC50 is 6.41.

And the pIC50 (HCT-116)?
The pIC50 was 5.17.

What does the source list for `CC(C)CNC(=O)c1cccc(-c2ccnc3c(C(=O)c4cccs4)cnn23)c1`?
pIC50 [1]: 6.40; pIC50 (HCT-116): 5.24; pIC50 (LoVo [2]): 6.82; pIC50 (SW-620): 6.82; pIC50 (DLD-1): 7.22; pIC50 (HT-29): 6.82

With `Cc1ccc(-c2ccnc3c(C(=O)c4cccs4)cnn23)cc1NC(=O)CC(C)C` as the molecule, how does the pIC50 [1] read?
The pIC50 was 6.00.

What about the pIC50 (HCT-116) of the same molecule?
The pIC50 was 5.04.

Which results are given for `CC(C)(C)CCNc1cccc(-c2ccnc3c(C(=O)c4cccs4)cnn23)c1`?
pIC50 [1]: 6.26; pIC50 (HCT-116): 5.32

With `CCCCNC(=O)c1cccc(-c2ccnc3c(C(=O)c4cccs4)cnn23)c1` as the molecule, how does the pIC50 [1] read?
The pIC50 was 6.47.

What about the pIC50 (HCT-116) of the same molecule?
Its pIC50 is 5.28.

What does the source list for `CC(C)CC(=O)Nc1cc(-c2ccnc3c(C(=O)c4cccs4)cnn23)ccc1Cl`?
pIC50 [1]: 6.37; pIC50 (HCT-116): 5.06

With `CC(C)CCNc1cccc(-c2ccnc3c(C(=O)c4cccs4)cnn23)c1` as the molecule, how does the pIC50 [1] read?
The pIC50 was 6.11.

And the pIC50 (HCT-116)?
Its pIC50 is 5.24.

What about the pIC50 (LoVo [2]) of the same molecule?
Its pIC50 is 7.09.

And the pIC50 (SW-620)?
Its pIC50 is 6.96.

What about the pIC50 (DLD-1) of the same molecule?
The pIC50 was 6.92.

What about the pIC50 (HT-29) of the same molecule?
The pIC50 was 6.35.

With `CC(C)CC(=O)Nc1cncc(-c2ccnc3c(C(=O)c4cccs4)cnn23)c1` as the molecule, how does the pIC50 [1] read?
The pIC50 was 5.12.

What about the pIC50 (HCT-116) of the same molecule?
The pIC50 was less than 5.59.

With `CC(C)NC(=O)c1cccc(-c2ccnc3c(C(=O)c4cccs4)cnn23)c1` as the molecule, how does the pIC50 [1] read?
Its pIC50 is 6.17.

And the pIC50 (HCT-116)?
Its pIC50 is less than 4.89.

What does the source list for `CC(CC(=O)Nc1cc(-c2ccnc3c(C(=O)c4cccs4)cnn23)ccc1F)C(F)(F)F` (stereo unspecified)?
pIC50 [1]: 6.92; pIC50 (HCT-116): 5.60

With `CC(C)(C)CC(=O)Nc1cc(-c2ccnc3c(C(=O)c4cccs4)cnn23)ccc1F` as the molecule, how does the pIC50 [1] read?
The pIC50 was 6.72.

What about the pIC50 (HCT-116) of the same molecule?
The pIC50 was 5.43.

Which results are given for `CC(C)CC(=O)Nc1ccc(Cl)c(-c2ccnc3c(C(=O)c4cccs4)cnn23)c1`?
pIC50 [1]: 5.55; pIC50 (HCT-116): 4.70

With `O=C(Nc1ccccc1)c1cccc(-c2ccnc3c(C(=O)c4cccs4)cnn23)c1` as the molecule, how does the pIC50 [1] read?
The pIC50 was 6.51.

What about the pIC50 (HCT-116) of the same molecule?
Its pIC50 is 5.29.

With `CC(C)CC(=O)Nc1cc(-c2ccnc3c(C(=O)c4cccs4)cnn23)ccc1F` as the molecule, how does the pIC50 [1] read?
The pIC50 was 7.05.

What about the pIC50 (HCT-116) of the same molecule?
Its pIC50 is 5.49.

What about the pIC50 (LoVo [2]) of the same molecule?
The pIC50 was 7.82.

And the pIC50 (SW-620)?
The pIC50 was 7.82.

And the pIC50 (DLD-1)?
The pIC50 was 7.80.

And the pIC50 (HT-29)?
Its pIC50 is 7.80.

What about the pKd [5] of the same molecule?
Its pKd is 5.60.

And the Activity [6]?
Its Activity is “inactive”.

What about the concentration at 1 h [3] of the same molecule?
Its concentration at 1 h is 110 ng/mL.

What about the concentration at 4 h [4] of the same molecule?
The concentration at 4 h was 40 ng/mL.

And the T/C (LoVo [7])?
Its T/C is 57%.

What about the T/C (LoVo [8]) of the same molecule?
Its T/C is 24%.

With `CC(C)NC(=O)Nc1cccc(-c2ccnc3c(C(=O)c4cccs4)cnn23)c1` as the molecule, how does the pIC50 [1] read?
Its pIC50 is 7.05.

With `C/C=C/CNc1cccc(-c2ccnc3c(C(=O)c4cccs4)cnn23)c1` as the molecule, how does the pIC50 [1] read?
The pIC50 was 6.37.

And the pIC50 (HCT-116)?
The pIC50 was 5.42.

With `CC(C)CC(=O)Nc1ccc(-c2ccnc3c(C(=O)c4cccs4)cnn23)s1` as the molecule, how does the pIC50 [1] read?
Its pIC50 is 5.70.

What about the pIC50 (HCT-116) of the same molecule?
The pIC50 was less than 4.70.

And the pIC50 (LoVo [2])?
The pIC50 was 6.17.

And the pIC50 (SW-620)?
Its pIC50 is 6.12.

And the pIC50 (DLD-1)?
Its pIC50 is 6.21.

What about the pIC50 (HT-29) of the same molecule?
The pIC50 was 6.17.

With `CC(C)CC(=O)Nc1cccc(-c2ccnc3c(C(=O)c4cccs4)cnn23)c1` as the molecule, how does the pIC50 [1] read?
Its pIC50 is 6.85.

What about the pKd [5] of the same molecule?
The pKd was 5.37.

And the Activity [6]?
The Activity was “inactive”.

With `CC(C)OC(=O)Nc1cccc(-c2ccnc3c(C(=O)c4cccs4)cnn23)c1` as the molecule, how does the pIC50 [1] read?
Its pIC50 is 7.29.

With `CC(C)CC(=O)Nc1cc(-c2ccnc3c(C(=O)c4cccs4)cnn23)cs1` as the molecule, how does the pIC50 [1] read?
The pIC50 was 5.11.

What about the pIC50 (HCT-116) of the same molecule?
Its pIC50 is less than 4.70.

From ChEMBL document CHEMBL1152747, “Synthesis, SAR study and biological evaluation of novel pyrazolo[1,5-a]pyrimidin-7-yl phenyl amides as anti-proliferative agents” (Bioorg Med Chem, 2009)
